Laboratory results published in PMC12272722 (RSC Medicinal Chemistry, 2025).
Converted amounts (≈) assume the structure as drawn.

Legend:
[1] = test system: Trichophyton rubrum LM 237; experiment: MIC99 by broth microdilution; assay type: cell-based; conditions: LM237, 168 h, read-out: MIC99 T. rubrum
Outline: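 T. rubrum was cultured on Sabouraud dextrose agar at 27 °C for one week. Actively growing mycelium was collected into sterile distilled water with broken coverslips as inoculum. Test compound in 5% aqueous DMSO was diluted twofold serially in SDA over 2.0 × 10−1 to 2.4 × 10−5 mg mL−1. Plates were held at 30 °C and scored visually after 7 days. Run in triplicate with solvent blanks; amphotericin B and fluconazole as references.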

[2] = Water thermodynamic solubility by HPLC; assay type: physicochemical; conditions: ultrapure water, 25 °C, thermodynamic from solid
[3] = literature value; cited from earlier work

MIC99 [1] [µM] | solubility at 24 h [2] [µM] | Molecule | Aqueous solubility at 25 °C [3]
400 (≈ 200 µg/mL) |  | CC(=O)c1c(O)c(C)c(O)c2c1OC1=CC(=O)C(=C(C)N[C@@H](CCCNC(=N)N)C(=O)O)C(=O)[C@@]12C [(9bR,15S)-2, (1-((R)-6-Acetyl-7,9-dihydroxy-8,9b-dimethyl-1,3-dioxo-3,9b-dihydrodibenzo[b,d]furan-2(1H)-ylidene)ethyl)-L-arginine] | 
28 (≈ 12.5 µg/mL) | 150 (≈ 66.8 µg/mL) | COC(=O)[C@H](CO)NC(C)=C1C(=O)C=C2Oc3c(C(C)=O)c(O)c(C)c(O)c3[C@]2(C)C1=O [(9bS,15S)-1, Methyl (1-((S)-6-acetyl-7,9-dihydroxy-8,9b-dimethyl-1,3-dioxo-3,9b-dihydrodibenzo[b,d]-furan-2(1H)-ylidene)ethyl)-L-serinate] | 
450 (≈ 200 µg/mL) | 150 to 4700 (≈ 66.8 to 2090 µg/mL) | COC(=O)[C@H](CO)NC(C)=C1C(=O)C=C2Oc3c(C(C)=O)c(O)c(C)c(O)c3[C@@]2(C)C1=O [(9bR,15S)-1, Methyl (1-((R)-6-acetyl-7,9-dihydroxy-8,9b-dimethyl-1,3-dioxo-3,9b-dihydrodibenzo[b,d]furan-2(1H)-ylidene)ethyl)-L-serinate] | 
> 400 |  | C[C@@H]1[C@H](O)[C@@H](C)/C=C/C=C/C=C/C=C/C=C/C=C/C=C/[C@H](O[C@@H]2O[C@H](C)[C@@H](O)[C@H](N)[C@@H]2O)C[C@@H]2O[C@](O)(C[C@@H](O)C[C@@H](O)[C@H](O)CC[C@@H](O)C[C@@H](O)CC(=O)O[C@H]1C)C[C@H](O)[C@H]2C(=O)O [AmB, amphotericin B, reference compound] | 
> 200 |  | OC(Cn1cncn1)(Cn1cncn1)c1ccc(F)cc1F [FCZ, fluconazole, reference compound] | 
100 (≈ 50.1 µg/mL) |  | CC(=O)c1c(O)c(C)c(O)c2c1OC1=CC(=O)C(=C(C)N[C@@H](CCCNC(=N)N)C(=O)O)C(=O)[C@]12C [(9bS,15S)-2, (1-((S)-6-Acetyl-7,9-dihydroxy-8,9b-dimethyl-1,3-dioxo-3,9b-dihydrodibenzo[b,d]furan-2(1H)-ylidene)ethyl)-L-arginine] | 
 |  | usnic acid [UA] | <0.3 (lit.)[60] mM
